Measured values: ChEMBL document CHEMBL1154371, “Cytotoxic xanthone constituents of the stem bark of Garcinia mangostana (mangosteen)” (J Nat Prod, 2009)
Calls of active or inactive are those of the source. The calls are words filed in the database; no cut-off is given here.

Experiments:
Transcription factor p65 = Transcription factor p65 (Homo sapiens, UniProt Q04206); assay: Inhibition of nuclear factor NF-kappa-B p65 subunit after 1 hr by ELISA
[1] = molecular target: T1, Nuclear factor NF-kappa-B p105 subunit (Homo sapiens, UniProt P19838); assay: Inhibition of p50 after 1 hr by ELISA
T1 sequence (P19838 whole entry): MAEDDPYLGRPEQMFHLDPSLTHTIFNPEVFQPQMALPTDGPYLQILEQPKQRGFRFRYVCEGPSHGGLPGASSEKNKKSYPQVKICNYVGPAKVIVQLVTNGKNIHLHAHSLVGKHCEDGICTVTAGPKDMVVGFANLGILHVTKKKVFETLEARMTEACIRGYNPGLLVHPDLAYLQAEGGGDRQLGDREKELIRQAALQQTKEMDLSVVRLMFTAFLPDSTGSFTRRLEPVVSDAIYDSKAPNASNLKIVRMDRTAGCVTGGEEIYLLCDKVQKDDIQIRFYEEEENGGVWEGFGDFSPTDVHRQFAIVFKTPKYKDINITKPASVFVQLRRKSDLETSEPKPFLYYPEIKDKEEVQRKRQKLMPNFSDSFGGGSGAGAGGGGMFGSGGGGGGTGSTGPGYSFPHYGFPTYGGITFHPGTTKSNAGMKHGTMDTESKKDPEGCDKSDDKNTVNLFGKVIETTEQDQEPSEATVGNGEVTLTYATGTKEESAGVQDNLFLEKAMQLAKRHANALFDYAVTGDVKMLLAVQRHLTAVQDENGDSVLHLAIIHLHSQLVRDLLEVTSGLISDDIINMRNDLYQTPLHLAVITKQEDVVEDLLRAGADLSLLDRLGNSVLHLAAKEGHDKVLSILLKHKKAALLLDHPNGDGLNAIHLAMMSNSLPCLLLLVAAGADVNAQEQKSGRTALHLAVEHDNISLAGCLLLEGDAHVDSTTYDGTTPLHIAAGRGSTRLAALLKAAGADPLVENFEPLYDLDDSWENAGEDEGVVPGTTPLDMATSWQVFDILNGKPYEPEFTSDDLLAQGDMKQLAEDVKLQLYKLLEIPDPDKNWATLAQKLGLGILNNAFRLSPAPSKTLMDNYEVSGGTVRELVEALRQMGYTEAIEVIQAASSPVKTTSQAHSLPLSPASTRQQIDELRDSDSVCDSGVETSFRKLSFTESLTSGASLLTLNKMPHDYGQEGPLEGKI

MCF7 = assay: Growth inhibition of human MCF7 cells implanted at intraperitoneal compartment of NCr nu/nu mouse at 2.5 mg/kg to 20 mg/kg by hollow fiber assay; type: functional, organism-based
HT-29 [2] = assay: Growth inhibition of human HT-29 cells implanted at intraperitoneal compartment of NCr nu/nu mouse at 2.5 mg/kg to 20 mg/kg by hollow fiber assay; type: functional, organism-based
Method in brief: (§1)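 Cells were loaded into hollow fibers and implanted at the intraperitoneal site of mice. Compound was given at 2.5, 5, 10 and 20 mg/kg. Paclitaxel at 20 mg/kg was the positive control.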

HT-29 [3] = assay: Cytotoxicity against human HT-29 cells; type: functional; conditions: read-out: ED50 (the source's name)
Method in brief: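 HT-29 human colon cancer cells. Camptothecin was the positive control. Cytotoxic potency is given as ED50.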

LNCaP = assay: Growth inhibition of human LNCAP cells implanted at intraperitoneal compartment of NCr nu/nu mouse at 2.5 mg/kg to 20 mg/kg by hollow fiber assay; type: functional, organism-based; method in brief: as §1

Chain of Transcription factor p65 (Q04206 whole entry): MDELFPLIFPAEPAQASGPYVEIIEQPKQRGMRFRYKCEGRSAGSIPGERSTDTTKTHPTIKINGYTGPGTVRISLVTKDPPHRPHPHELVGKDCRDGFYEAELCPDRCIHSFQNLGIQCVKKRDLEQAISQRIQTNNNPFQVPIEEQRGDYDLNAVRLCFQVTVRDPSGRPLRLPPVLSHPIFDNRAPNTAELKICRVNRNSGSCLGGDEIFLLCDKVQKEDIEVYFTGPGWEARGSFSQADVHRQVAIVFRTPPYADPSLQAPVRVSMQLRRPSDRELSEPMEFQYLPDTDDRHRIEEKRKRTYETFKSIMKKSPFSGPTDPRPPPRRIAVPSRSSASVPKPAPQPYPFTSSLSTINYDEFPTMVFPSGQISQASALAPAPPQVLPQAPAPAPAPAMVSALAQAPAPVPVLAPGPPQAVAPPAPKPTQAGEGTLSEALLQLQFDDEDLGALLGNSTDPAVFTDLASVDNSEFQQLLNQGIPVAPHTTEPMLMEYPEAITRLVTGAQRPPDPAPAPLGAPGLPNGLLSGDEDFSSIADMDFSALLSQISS

IC50 (Transcription factor p65)	IC50 [1]	SMILES	growth inhibition (GI) (MCF7)	growth inhibition (GI) (HT-29 [2])	EC50 (HT-29 [3])	growth inhibition (GI) (LNCaP)
> 20 µM	> 20 µM	COc1cc2oc3cc(O)c(OC)c(CC=C(C)C)c3c(=O)c2c2c1CC(O)C(C)(C)O2 (stereo not given)	–	–	–	–
15.9 µM	> 20 µM	COc1c(O)cc2oc3cc(O)c(CC=C(C)C)c(O)c3c(=O)c2c1CC=C(C)C [MANGOSTIN]	inactive	inactive	1.7 µM	inactive
12.1 µM	7.5 µM	COc1cc2oc3cc(O)c(OC)c(CC=C(C)C)c3c(=O)c2c(O)c1CC=C(C)C	–	–	1.7 µM	–
> 20 µM	> 20 µM	COc1c(O)cc2oc3cc(O)c4c(c3c(=O)c2c1CC=C(C)C)OC(C)(C)C(O)C4 (stereo not given)	–	–	–	–
3.2 µM	> 20 µM	COc1c(O)cc2oc3cc(O)c(CC=C(C)C)c(O)c3c(=O)c2c1CCC(C)(C)O [GARCINONE D]	–	–	2.3 µM	–

Further lines, the compound ahead of its results:

SMILES	IC50 (Transcription factor p65)	IC50 [1]	growth inhibition (GI) (MCF7)	growth inhibition (GI) (HT-29 [2])	EC50 (HT-29 [3])	growth inhibition (GI) (LNCaP)
COc1c(O)cc2oc3cc4c(c(O)c3c(=O)c2c1CC=C(C)C)C[C@H](C(C)(C)O)O4	–	–	–	–	> 10 µM	–
COc1c(O)cc2oc3cc4c(c(O)c3c(=O)c2c1CC=C(C)C)[C@@H](c1c(O)c(CC=C(C)C)c(O)c2c(=O)c3c(CC=C(C)C)c(OC)c(O)cc3oc12)[C@H](C(C)(C)O)O4 [CRATOXYXANTHONE]	> 20 µM	> 20 µM	–	–	–	–
CC(C)=CCc1c(O)c(CC=C(C)C)c2oc3c(O)cccc3c(=O)c2c1O [8-DEOXYGARTANIN]	11.3 µM	> 20 µM	–	–	> 10 µM	–
COc1c(O)cc2oc3cc4c(c(O)c3c(=O)c2c1CC=C(C)C)CCC(C)(C)O4	–	–	–	–	4.9 µM	–
COc1c(O)cc2oc3cc4c(c(O)c3c(=O)c2c1CC=C(C)C)C=CC(C)(C)O4 [MANGOSTANIN]	> 20 µM	> 20 µM	–	–	9.1 µM	–
CC[C@@]1(O)C(=O)OCc2c1cc1n(c2=O)Cc2cc3ccccc3nc2-1 [CAMPTOTHECIN]	–	–	–	–	0.06 µM	–
CC(C)=CCc1c(O)c(CC=C(C)C)c2oc3c(O)ccc(O)c3c(=O)c2c1O [GARTANIN]	19 µM	> 20 µM	–	–	> 10 µM	–
